EWS-Fli block = EWS/Fli transcriptional activity inhibition. A673 NR0B1-luciferase reporter, viability-normalised. hit rate 0.67% among 350,000. inhibition, % at 12.6 µM;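 active means mean inhibition of at least 50% after viability correction, with every replicate also passing that limit; inconclusive means mean reaches 50% but only one of two replicates passes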;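 further: firefly luciferase signal divided by Alamar Blue viability fluorescence both relative to DMSO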
PAX8 inh HTS = PAX8 transcriptional activity inhibition. inhibition, % at 12.6 µM. hit rate 1.2% among 360,000. RMG-I TPO-luciferase reporter, SteadyGlo, 24 h. AID 652154;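 active means mean replicate inhibition at least 60% with every replicate also reaching 60%; inconclusive means only one of the two criteria is met; inactive means mean below 60% and not all replicates reaching 60%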;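 further: luciferase light reporting Pax8 driven TPO promoter activity; plate controls were median of neutral control wells for no effect and mitoxantrone controls for full effect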
LMP1 NFkB inh = reduces LMP1-driven NF-kappaB luciferase signal; LMP1-induced NF-kappaB luciferase reporter cells, luminescence; inhibition, % at 12.5 µM; hit rate 0.69% among 350,000; in the data active means inhibition above about 41%; inconclusive means no clear call, values can overlap the other calls;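 further: 0% = neutral control wells and 100% = reference inhibitor control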
aSyn UTR inh = 5' untranslated region of α-synuclein, MLPCN primary screen | alpha-synuclein 5'UTR reporter, inhibitor activity | inhibition, % (tested at 7.5 µM) | hit rate 0.82% among 300,000; in the data active means inhibition above about 60%; inconclusive means no clear call, values can overlap the other calls;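 further: H4 neuroglioblastoma cells stably carrying SNCA 5'UTR luciferase fusion; 0% = DMSO wells and 100% = positive control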
FN deposition inh = fibronectin deposition inhibition; AH1F fibroblasts, Alexa488-fibronectin deposition fluorescence, overnight; AID 743247; hit rate 0.086% among 350,000; inhibition, % at 12.6 µM;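 active means mean inhibition across replicates of 30% or more, regardless of how many single replicates reach that level; inconclusive means mean under 30% yet at least half of replicates reach 30%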;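 further: positive control wells lacked labelled fibronectin entirely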
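Material: AH1F fibroblast monolayer depositing Alexa488-labelled fibronectin into matrix | Input: 10000 AH1F cells/well | Medium: DMEM plus 2% serum, read in PBS | Reagent: Alexa488-fibronectin, 24 nM final in well | Compound dosing: One dose per compound, pinned | Schedule: 1 h adhesion, overnight exposure | Measured by: Fluorescence at 485 nm excitation, 525 nm emission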
Shn3 inh set2 = inhibitors of Schnurri-3 3'UTR reporter in osteoblasts | Clone20 osteoblast Shn3 3'UTR firefly luciferase, 24 h | hit rate 0.52% among 360,000 | inhibition, % at 12.5 µM;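 active means mean inhibition of at least 75% with every replicate also reaching 75%; inconclusive means mean inhibition at least 75% but some replicate below; inactive means mean inhibition below 75%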;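 further: 0% = median of neutral control wells and 100% = pilot-screen positive control compound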
Active calls of the source: *; ? = inconclusive; nt = no result shown. Most compounds without a hit are left out; they make up all but 2.1% or so of the library.

SMILES	EWS-Fli block	PAX8 inh HTS	LMP1 NFkB inh	aSyn UTR inh	FN deposition inh	Shn3 inh set2
COc1cccc(N2CCN(c3nc(-c4ccccc4C)cc(=O)[nH]3)CC2)c1	11	70*	-42	24	1	-85
COc1cc(/C=C/C(=O)O)ccc1O	-6	nt	-2	-8	nt	0
C[C@H](CO)N1C[C@H](C)[C@@H](CN(C)Cc2ccc(Cl)c(Cl)c2)Oc2ccc(N(C)C)cc2CC1=O	-1	75*	nt	nt	-19	nt
C[C@@H]1CN([C@@H](C)CO)C(=O)Cc2cc(NS(=O)(=O)c3ccc(Cl)cc3)ccc2O[C@H]1CN(C)S(C)(=O)=O	-2	2	nt	nt	nt	nt
C[C@H](CO)N1C[C@H](C)[C@@H](CN(C)Cc2ccc3c(c2)OCO3)Oc2ccc(NC(=O)Cn3cnnn3)cc2CC1=O	-4	-6	nt	nt	nt	nt
O=C(NCc1cccnc1)/C(=C\c1ccc(-c2cccc(Cl)c2)o1)S(=O)(=O)c1ccccc1	nt	nt	-2	-22	nt	97*
c1ccc(N(c2ccccc2)c2nc(-n3ccnc3)nc(-n3ccnc3)n2)cc1	nt	nt	-7	-18	nt	13
O=C(OCC12CC3CC(CC(C3)C1)C2)c1ccc(NCc2cc(O)ccc2O)cc1	56*	52	4	nt	-24	98*
COC(=O)c1c(C)[nH]c(C(=O)OCC(=O)N(CC(C)C)c2c(N)n(Cc3ccccc3)c(=O)[nH]c2=O)c1C	7	-4	-1	11	9	3
C(=N\Nc1nc2ccccc2[nH]1)/c1ccc2ncccc2c1	40	-32	34	95*	8	57
CO[C@H]1CN(C)C(=O)c2cc(NC(=O)c3cnccn3)ccc2OC[C@H](C)N(C(C)=O)C[C@@H]1C	2	-6	nt	nt	-4	nt
CN1c2ccc(C3=CCCCC3)cc2[C@H]2[C@H](CCN2C(=O)C2CCC2)[C@@H]1CO	0	69*	nt	nt	4	nt
COC(=O)N(C)C[C@@H]1OCc2ccccc2-c2ccccc2C(=O)N([C@@H](C)CO)C[C@@H]1C	-13	nt	nt	nt	0	nt
CC(C)(C)OC(=O)NCCCCCNC(=O)c1[nH]cnc1C(=O)N[C@@H](CCCCNC(=O)OC(C)(C)C)C(=O)OC(C)(C)C	nt	nt	-2	35	nt	14
CCCNC(=O)N1CC2(C1)[C@@H](c1ccccc1)[C@@H](CO)N2CC1CCOCC1	-3	-14	nt	nt	11	nt
Cc1cccc(C)c1OCC(=O)OC/C(O)=C(\C#N)c1nc2ccccc2[nH]1	9	69*	2	-18	-10	15
O=C(C[C@@H]1CC[C@H]2[C@@H](COC[C@@H](O)CN2S(=O)(=O)c2cccc(Cl)c2)O1)N1CCOCC1	-11	-10	nt	nt	-11	nt
C[C@H]1CN([C@@H](C)CO)C(=O)c2c(c3ccccc3n2C)-c2ccccc2CO[C@@H]1CN(C)Cc1ccc(C(F)(F)F)cc1	-3	64*	nt	nt	4	nt
Cc1cccc(C)c1OCCNC(=O)C(=O)NCc1ccco1	56*	7	-5	-2	7	-1
O=C(COc1ccccc1-c1ccccc1)N/N=C/c1ccncc1	3	3	0	19	7	6
C[C@H](CO)N1C[C@H](C)[C@@H](CN(C)S(=O)(=O)c2ccc(Cl)cc2)OCCCC[C@H](C)Oc2ccc(NS(=O)(=O)c3ccc(Cl)cc3)cc2C1=O	13	87*	nt	nt	-4	nt
CCCCN1CC(COCc2ccccc2)Oc2cccc(Oc3ccc(C)cc3)c2S1(=O)=O (stereo unspecified)	24	8	21	nt	0	87*
COCC(=O)NC[C@H]1[C@@H](c2ccc(C3=CCCC3)cc2)[C@H](CO)N1C(=O)C1CC1	-5	4	nt	nt	-1	nt
Cc1ccc(S(=O)(=O)NC2CCSC2=O)cc1C (stereo unspecified)	-5	-4	69*	nt	-10	-5
Cn1cc(C(=O)c2ccc(Cl)cc2Cl)cc1C(=O)N/N=C(\N)COc1ccc(Cl)cc1Cl	nt	nt	25	65*	nt	59
COc1ccc(CCNc2ncnc3[nH]ncc23)cc1OC	nt	nt	2	9	nt	67
Cc1ccc(NC(=O)Nc2ccc(C(=O)N3CCOCC3)cc2)cc1	nt	-3	7	2	-4	-13
CO[C@@H]1CN(C)C(=O)c2cc(NC(=O)C3CCCC3)ccc2OC[C@H](C)NC[C@@H]1C	-11	0	nt	nt	-5	nt
C[C@@H]1CCCCO[C@H](CN(C)Cc2ccc(C(F)(F)F)cc2)[C@H](C)CN([C@H](C)CO)C(=O)c2cc(NS(C)(=O)=O)ccc2O1	1	13	nt	nt	nt	nt
Cn1cc(C(=O)c2ccc(Cl)cc2Cl)cc1C(=O)N/N=C(\N)COc1ccccc1	nt	nt	7	11	nt	6
